Values after ≈ are worked out from the molar mass of the structure shown.
Tests used:
[1] = test system: Mycobacterium tuberculosis; experiment: Antimycobacterial activity against Mycobacterium tuberculosis H37Rv after 10 days by MABA; type: functional; conditions: 240 h
Outline: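 MABA in 7H9 medium: log-phase culture passed through 8 µm filter, density set by OD600 and McFarland standards, 1 × 10^6 cells per well with drug dilutions; aerobic incubation 37 °C 10 days, then 0.02 % resazurin, overnight 37 °C. MIC = lowest concentration preventing blue-to-pink change. Triplicate; medium+inoculum and medium-only controls.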

[2] = test system: Mycobacterium tuberculosis; experiment: Antimycobacterial activity against MDR Mycobacterium tuberculosis isolate 591 after 15 days by MABA; type: functional; conditions: isolate 591, 360 h
Outline: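 MABA in 7H9 medium on MDR clinical isolate 591: filtered single-cell suspension, 1 × 10^6 cells per well with drug dilutions, aerobic 37 °C; 0.02 % resazurin added on day 15, overnight 37 °C. MIC = lowest concentration preventing blue-to-pink change. Triplicate; medium+inoculum and medium-only controls.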

[3] = test system: Mycobacterium tuberculosis; experiment: Bactericidal activity against Mycobacterium tuberculosis H37Rv after 4 weeks by MABA; type: functional; conditions: 672 h
[4] = test system: Mycobacterium tuberculosis; experiment: Ratio of MBC to MIC for Mycobacterium tuberculosis H37Rv; type: functional
[5] = Cytotoxicity against human THP1 cells assessed as cell viability at 18.72 ug/ml after 48 hrs by MTT assay relative to control; type: cell-based; conditions: THP-1 cells, read-out: Activity
Outline: (§1)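 THP-1 cells (human monocytic line) seeded at 10^4 per well and adhered with phorbol myristate acetate (20 ng/mL). Then given fresh RPMI with 10% foetal calf serum and 2 mM L-glutamine, plus compound by serial double dilution (4.68–150 µg/mL), with DMSO and no-DMSO controls. Incubated 24 or 48 h at 37 °C, 5% CO2. MTT added for 4 h, formazan dissolved in DMSO, A540 read, percentage survival calculated.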

[6] = Cytotoxicity against human THP1 cells assessed as cell viability at 150 ug/ml after 48 hrs by MTT assay relative to control; type: cell-based; conditions: THP-1 cells, read-out: Activity; outline: as §1
[7] = Cytotoxicity against human THP1 cells assessed as cell viability at 4.68 ug/ml after 24 hrs by MTT assay relative to control; type: cell-based; conditions: THP-1 cells, read-out: Activity; outline: as §1
[8] = Cytotoxicity against human THP1 cells assessed as cell viability at 18.72 ug/ml after 24 hrs by MTT assay relative to control; type: cell-based; conditions: THP-1 cells, read-out: Activity; outline: as §1
[9] = Cytotoxicity against human THP1 cells assessed as cell viability at 37.48 ug/ml after 24 hrs by MTT assay relative to control; type: cell-based; conditions: THP-1 cells, read-out: Activity; outline: as §1
[10] = Cytotoxicity against human THP1 cells assessed as cell viability at 9.36 ug/ml after 48 hrs by MTT assay relative to control; type: cell-based; conditions: THP-1 cells, read-out: Activity; outline: as §1
[11] = Cytotoxicity against human THP1 cells assessed as cell viability at 4.68 ug/ml after 48 hrs by MTT assay relative to control; type: cell-based; conditions: THP-1 cells, read-out: Activity; outline: as §1
[12] = test system: Mycobacterium tuberculosis; experiment: Potency index, ratio of isoniazid MIC to compound MIC for antimycobacterial activity against MDR Mycobacterium tuberculosis isolate 591; type: functional
[13] = test system: Mycobacterium tuberculosis; experiment: Potency index, ratio of rifampicin MIC to compound MIC for antimycobacterial activity against MDR Mycobacterium tuberculosis isolate 591; type: functional
[14] = Cytotoxicity against human THP1 cells assessed as cell viability at 75 ug/ml after 48 hrs by MTT assay relative to control; type: cell-based; conditions: THP-1 cells, read-out: Activity; outline: as §1
[15] = Cytotoxicity against human THP1 cells assessed as cell viability at 37.48 ug/ml after 48 hrs by MTT assay relative to control; type: cell-based; conditions: THP-1 cells, read-out: Activity; outline: as §1
[16] = Cytotoxicity against human THP1 cells assessed as cell viability at 75 ug/ml after 24 hrs by MTT assay relative to control; type: cell-based; conditions: THP-1 cells, read-out: Activity; outline: as §1
[17] = Selectivity index, ratio of IC50 for cytotoxicity against human THP1 cells to MIC for Mycobacterium tuberculosis H37Rv; type: toxicity, cell-based; conditions: THP-1 cells, read-out: Selectivity Index
Outline: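 THP-1 cells, 10^4/well, adhered with PMA 20 ng/mL, in RPMI with 10 % FCS and 2 mM L-glutamine; exposed to 4.68–150 µg/mL for 24 and 48 h at 37 °C, 5 % CO2; MTT 4 h, formazan in DMSO, A540. Index = THP-1 IC50 divided by H37Rv MABA MIC.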

THP-1 = experiment: Cytotoxicity against human THP1 cells assessed as growth inhibition after 24 to 48 hrs by MTT assay; type: cell-based; outline: as §1
[18] = test system: Mycobacterium tuberculosis; experiment: Potency index, ratio of ethambutol MIC to compound MIC for antimycobacterial activity against MDR Mycobacterium tuberculosis isolate 591; type: functional
[19] = test system: Mycobacterium tuberculosis; experiment: Potency index, ratio of streptomycin MIC to compound MIC for antimycobacterial activity against MDR Mycobacterium tuberculosis isolate 591; type: functional
[20] = Cytotoxicity against human THP1 cells assessed as cell viability at 150 ug/ml after 24 hrs by MTT assay relative to control; type: cell-based; conditions: THP-1 cells, read-out: Activity; outline: as §1
[21] = Cytotoxicity against human THP1 cells assessed as cell viability at 9.36 ug/ml after 24 hrs by MTT assay relative to control; type: cell-based; conditions: THP-1 cells, read-out: Activity; outline: as §1

CO[C@H]1/C=C/O[C@@]2(C)Oc3c(C)c(O)c4c(O)c(c(/C=N/N5CCN(C)CC5)c(O)c4c3C2=O)NC(=O)/C(C)=C\C=C\[C@H](C)[C@H](O)[C@@H](C)[C@@H](O)[C@@H](C)[C@H](OC(C)=O)[C@@H]1C [RIFAMPIN]
MIC [1]: 0.02 µM (≈ 0.0165 µg/mL) | MIC [2]: 152 µM (≈ 125 µg/mL)

Cc1cc(=O)oc2cc(OCc3cn([C@@H]4O[C@H](COC(=O)c5ccccc5)[C@@H](OC(=O)c5ccccc5)[C@H]4OC(=O)c4ccccc4)nn3)c(Cl)cc12
MBC [3]: 27.2 µM (≈ 20 µg/mL) | MIC [1]: 13.5 µM (≈ 9.94 µg/mL) | MIC [2]: 20.4 µM (≈ 15 µg/mL) | Ratio [4]: 2

Cc1cc(=O)oc2cc(OCc3cn([C@@H]4O[C@H](COC(=O)c5ccccc5)[C@@H](OC(=O)c5ccccc5)[C@H]4OC(=O)c4ccccc4)nn3)ccc12
MBC [3]: 17.1 µM (≈ 12 µg/mL) | MIC [1]: 8.5 µM (≈ 5.96 µg/mL) | MIC [2]: 11.4 µM (≈ 8 µg/mL) | Ratio [4]: 2

CC[C@@H](CO)NCCN[C@@H](CC)CO [ETHAMBUTOL]
MIC [1]: 9.7 µM (≈ 1.98 µg/mL) | MIC [2]: 73.4 µM (≈ 15 µg/mL)

O=c1ccc2ccc(-c3cn([C@@H]4O[C@H](CO)[C@@H](O)[C@H]4O)nn3)cc2o1
MBC [3]: 46.3 µM (≈ 16 µg/mL) | MIC [1]: 28.9 µM (≈ 9.98 µg/mL) | MIC [2]: 28.9 µM (≈ 9.98 µg/mL) | Ratio [4]: 1.6

Cc1cc(=O)oc2cc(-c3cn([C@@H]4O[C@H](COC(=O)c5ccccc5)[C@@H](OC(=O)c5ccccc5)[C@H]4OC(=O)c4ccccc4)nn3)c(Cl)cc12
MBC [3]: 25.5 µM (≈ 18 µg/mL) | MIC [1]: 14.2 µM (≈ 10 µg/mL) | MIC [2]: 14.2 µM (≈ 10 µg/mL) | Ratio [4]: 1.8

O=c1cc(-c2ccccc2)c2ccc(OCc3cn([C@@H]4O[C@H](CO)[C@@H](O)[C@H]4O)nn3)cc2o1
viability at 48 h, 18.72 ug/ml [5]: 84% | viability at 48 h, 150 ug/ml [6]: 62% | viability at 24 h, 4.68 ug/ml [7]: 100% | MBC [3]: 17.7 µM (≈ 7.99 µg/mL) | viability at 24 h, 18.72 ug/ml [8]: 100% | viability at 24 h, 37.48 ug/ml [9]: 94% | viability at 48 h, 9.36 ug/ml [10]: 93% | viability at 48 h, 4.68 ug/ml [11]: 95% | Ratio [12]: 7 - 420 | MIC [1]: 4.4 µM (≈ 1.99 µg/mL) | Ratio [13]: 7 - 420 | viability at 48 h, 75 ug/ml [14]: 70% | viability at 48 h, 37.48 ug/ml [15]: 78% | viability at 24 h, 75 ug/ml [16]: 88% | MIC [2]: 8.9 µM (≈ 4.02 µg/mL) | selectivity ratio [17]: 75.4 | Ratio [4]: 4 | IC50 (THP-1): > 332 µM | Ratio [18]: 7 - 420 | Ratio [19]: 7 - 420 | viability at 24 h, 150 ug/ml [20]: 79% | viability at 24 h, 9.36 ug/ml [21]: 100%

Cc1cc(=O)oc2cc(-c3cn([C@@H]4O[C@H](COC(=O)c5ccccc5)[C@@H](OC(=O)c5ccccc5)[C@H]4OC(=O)c4ccccc4)nn3)ccc12
MBC [3]: 26.8 µM (≈ 18 µg/mL) | MIC [1]: 11.9 µM (≈ 7.99 µg/mL) | MIC [2]: 29.8 µM (≈ 20 µg/mL) | Ratio [4]: 2.25

Cc1cc(=O)oc2cc(OCc3cn([C@@H]4O[C@H](CO)[C@@H](O)[C@H]4O)nn3)c(Cl)cc12
MBC [3]: 37.7 µM (≈ 16 µg/mL) | MIC [1]: 18.9 µM (≈ 8.01 µg/mL) | MIC [2]: 18.9 µM (≈ 8.01 µg/mL) | Ratio [4]: 2

Reference: ChEMBL document CHEMBL4196081, “Synthesis and antimycobacterial activity of 1-(β-d-Ribofuranosyl)-4-coumarinyloxymethyl- / -coumarinyl-1,2,3-triazole” (Eur J Med Chem, 2018)
